The source made the active and inactive calls. No cut-off for these calls is given here. Bridge positions count the residues as written; N and C are the ends. Square brackets hold non-standard residues; d marks the D form. Peptide text beside a SMILES is read from it. * marks the point of attachment. Arg(Me2s) = CN=C(NC)NCCC[C@H](N)C(=O)O; Arg(Me) = CNC(=N)NCCC[C@H](N)C(=O)O; d(αMeK) = C[C@@](N)(CCCCN)C(=O)O; dPhg = N[C@@H](C(=O)O)c1ccccc1; dOrn = NCCC[C@@H](N)C(=O)O; dDab = NCC[C@@H](N)C(=O)O; Isobutyryl = CC(C)C(=O)*; dDap = NC[C@@H](N)C(=O)O; Abu = CC[C@H](N)C(=O)O
How the values were obtained:
[1] = biological target: MLL1-ASH2L/RbBP5/WDR5/DPY30 (Homo sapiens, UniProt P61964); experiment: Inhibition of human N-terminal GST-tagged MLL1 (3735 to 3973 residues) interaction with human full length N-terminal 6xHis-tagged ASH2L/N-terminal 6xHis-tagged human full length RbBP5/human N-terminal 6xHis-tagged WDR5/human full length N-terminal 6xHis-tagged DPY30 assessed as decrease in H3K4me1-2 methylation preincubated for 30 mins followed by SAM/nucleosome mixture addition measured after 120 mins in absence of light by AlphaLISA assay; type: protein assay
MV4-11 [2] = experiment: Cytotoxicity against human MV4-11 cells harboring MLL-AF4 fusion protein assessed as cell growth inhibition after 4 days by WST8 assay; type: functional, cell-based; details: MV4-11, 96 h
In short: (§1)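 Cells (MOLM-13 with MLL-AF9, MV4-11 with MLL-AF4, HL-60 with no MLL fusion) seeded at 1 × 10^4 cells/well and exposed to a range of inhibitor concentrations for 4 days, with 0.2% DMSO final in the medium. Viability was read by WST-8 kit. Three independent experiments, each in triplicate.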

HL-60 = experiment: Cytotoxicity against human HL60 cells lacking MLL translocation assessed as cell growth inhibition after 4 days by WST8 assay; type: cell-based; details: HL-60, 96 h; in short: as §1
[3] = Inhibition of 5-FAM tracer binding to WDR5 delta23 mutant (24 to 334 residues) (unknown origin) expressed in Escherichia coli Rosetta 2 (DE3) cells after 3 hrs by fluorescence polarization assay; design: species or system Homo sapiens
MOLM-13 [4] = experiment: Cytotoxicity against human MOLM13 cells harboring MLL-AF9 fusion protein assessed as cell growth inhibition after 4 days by WST8 assay; type: functional, cell-based; details: MOLM-13, 96 h; in short: as §1
[5] = Half life in mouse microsomes; type: ADME, Microsome
[6] = Half life in human microsomes; type: ADME, Microsome
MV4-11 [7] = experiment: Cytotoxicity against human MV4-11 cells harboring MLL-AF4 fusion protein assessed as cell growth inhibition after 7 days by WST8 assay; type: functional, cell-based; details: MV4-11, 168 h
In short: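 MV4-11 cells (MLL-AF4) plated at 5 × 10^4 cells/mL and treated with the compound. WST-8 viability was read on day 4. Then 10% of viable cells were moved to fresh medium with the same compound concentrations and cultured 3 more days. The day-7 read was also by WST-8.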

[8] = biological target: Histone-lysine N-methyltransferase 2C (Homo sapiens) (UniProt Q8NEZ4); experiment: Inhibition of MLL3 (unknown origin) H3K4 methyltransferase activity using biotinyl-H3 peptide (1 to 21 residues) and using [3H]-S adenosylmethionine as methyl donor up to 100 uM after 1 hr by scintillation counting
MOLM-13 [9] = experiment: Cytotoxicity against human MOLM13 cells harboring MLL-AF9 fusion protein assessed as cell growth inhibition after 7 days by WST8 assay; type: functional, cell-based; details: MOLM-13, 168 h
In short: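 Long-term treatment of MOLM-13 plated at 5 × 10^4 cells/mL. Viability measured by WST-8 on day 4. Then 10% of viable cells were moved to fresh medium at the same compound concentration and cultured 3 more days, with viability read again on day 7.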

MV4-11 [10] = experiment: Cytotoxicity against human MV4-11 cells harboring MLL-AF4 fusion protein assessed as cell growth inhibition at 0.69 uM after 4 days by WST8 assay; type: functional; details: MV4-11, 96 h, read-out: GI
[11] = Half life in rat microsomes; type: ADME, Microsome
[12] = biological target: Histone-lysine N-methyltransferase 2B (Homo sapiens) (UniProt Q9UMN6); experiment: Inhibition of MLL2 (unknown origin) H3K4 methyltransferase activity using biotinyl-H3 peptide (1 to 21 residues) and using [3H]-S adenosylmethionine as methyl donor up to 100 uM after 1 hr by scintillation counting
MOLM-13 [13] = experiment: Cytotoxicity against human MOLM13 cells harboring MLL-AF9 fusion protein assessed as cell growth inhibition at 0.10 uM after 7 days by WST8 assay; type: functional; details: MOLM-13, 168 h, read-out: GI
[14] = Stability of compound in cell culture media at 0.5 mM after 7 days by Waters ACQUITY UPLC analysis
[15] = biological target: Histone-lysine N-methyltransferase SETD1A (Homo sapiens) (UniProt O15047); experiment: Inhibition of SET1a (unknown origin) H3K4 methyltransferase activity using biotinyl-H3 peptide (1 to 21 residues) and using [3H]-S adenosylmethionine as methyl donor up to 100 uM after 1 hr by scintillation counting
Sequence of Histone-lysine N-methyltransferase SETD1A (Homo sapiens) (O15047 whole entry, the tested form may be a part): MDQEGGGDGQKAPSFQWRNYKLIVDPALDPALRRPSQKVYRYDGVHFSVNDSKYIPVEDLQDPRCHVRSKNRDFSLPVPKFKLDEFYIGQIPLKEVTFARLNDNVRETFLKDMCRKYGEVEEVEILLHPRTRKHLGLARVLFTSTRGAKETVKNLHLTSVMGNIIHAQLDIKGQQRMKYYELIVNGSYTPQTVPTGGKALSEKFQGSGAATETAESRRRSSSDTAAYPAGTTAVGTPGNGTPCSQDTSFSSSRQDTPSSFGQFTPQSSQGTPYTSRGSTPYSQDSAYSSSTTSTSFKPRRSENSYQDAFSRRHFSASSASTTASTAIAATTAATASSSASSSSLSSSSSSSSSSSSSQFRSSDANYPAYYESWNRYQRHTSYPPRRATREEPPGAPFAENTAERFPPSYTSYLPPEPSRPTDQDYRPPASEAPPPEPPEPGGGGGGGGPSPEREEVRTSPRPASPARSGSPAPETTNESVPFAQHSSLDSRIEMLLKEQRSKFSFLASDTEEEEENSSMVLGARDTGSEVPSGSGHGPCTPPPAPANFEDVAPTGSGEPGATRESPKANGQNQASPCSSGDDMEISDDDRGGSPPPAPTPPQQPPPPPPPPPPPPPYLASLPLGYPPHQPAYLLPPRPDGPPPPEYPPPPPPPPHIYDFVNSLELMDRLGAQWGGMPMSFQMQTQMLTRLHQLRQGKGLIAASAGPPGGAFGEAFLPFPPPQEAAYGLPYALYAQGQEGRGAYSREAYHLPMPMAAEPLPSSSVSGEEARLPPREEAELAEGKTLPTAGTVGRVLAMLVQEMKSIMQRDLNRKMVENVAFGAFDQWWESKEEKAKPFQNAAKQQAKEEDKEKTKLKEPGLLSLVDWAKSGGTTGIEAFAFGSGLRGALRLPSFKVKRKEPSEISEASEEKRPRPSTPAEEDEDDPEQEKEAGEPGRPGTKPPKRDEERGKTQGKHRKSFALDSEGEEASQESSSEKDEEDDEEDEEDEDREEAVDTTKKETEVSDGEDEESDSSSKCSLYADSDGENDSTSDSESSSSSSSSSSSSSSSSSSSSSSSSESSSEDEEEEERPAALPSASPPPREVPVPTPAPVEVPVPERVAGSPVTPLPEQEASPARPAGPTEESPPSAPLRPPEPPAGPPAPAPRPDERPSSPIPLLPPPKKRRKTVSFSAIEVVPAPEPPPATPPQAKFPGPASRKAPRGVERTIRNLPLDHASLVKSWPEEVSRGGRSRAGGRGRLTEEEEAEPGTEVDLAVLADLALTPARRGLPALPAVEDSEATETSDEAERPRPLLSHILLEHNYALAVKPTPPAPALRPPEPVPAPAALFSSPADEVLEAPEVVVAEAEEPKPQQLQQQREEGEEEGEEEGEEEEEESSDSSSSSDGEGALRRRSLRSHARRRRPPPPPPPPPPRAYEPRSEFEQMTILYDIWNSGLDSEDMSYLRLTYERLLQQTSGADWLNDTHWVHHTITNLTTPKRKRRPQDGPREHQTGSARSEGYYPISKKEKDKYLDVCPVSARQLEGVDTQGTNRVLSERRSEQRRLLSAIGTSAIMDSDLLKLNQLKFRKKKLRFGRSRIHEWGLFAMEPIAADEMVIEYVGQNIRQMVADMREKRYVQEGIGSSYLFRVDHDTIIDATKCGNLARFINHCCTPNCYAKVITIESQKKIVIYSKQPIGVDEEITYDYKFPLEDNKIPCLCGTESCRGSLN

[16] = Selectivity ratio of IC50 for human HL60 cells lacking MLL translocation to IC50 for human MV4-11 cells harboring MLL-AF4 fusion protein
MOLM-13 [17] = experiment: Cytotoxicity against human MOLM13 cells harboring MLL-AF9 fusion protein assessed as cell growth inhibition at 0.38 uM after 4 days by WST8 assay; type: functional; details: MOLM-13, 96 h, read-out: GI
MV4-11 [18] = experiment: Cytotoxicity against human MV4-11 cells harboring MLL-AF4 fusion protein assessed as cell growth inhibition at […] after 7 days by WST8 assay; type: functional; details: MV4-11, 168 h, read-out: GI
[19] = biological target: Histone-lysine N-methyltransferase SETD1B (Homo sapiens) (UniProt Q9UPS6); experiment: Inhibition of […] (unknown origin) H3K4 methyltransferase activity using biotinyl-H3 peptide (1 to 21 residues) and using [3H]-S adenosylmethionine as methyl donor up to 100 uM after 1 hr by scintillation counting
Sequence of Histone-lysine N-methyltransferase SETD1B (Homo sapiens) (Q9UPS6 whole entry, the tested form may be a part): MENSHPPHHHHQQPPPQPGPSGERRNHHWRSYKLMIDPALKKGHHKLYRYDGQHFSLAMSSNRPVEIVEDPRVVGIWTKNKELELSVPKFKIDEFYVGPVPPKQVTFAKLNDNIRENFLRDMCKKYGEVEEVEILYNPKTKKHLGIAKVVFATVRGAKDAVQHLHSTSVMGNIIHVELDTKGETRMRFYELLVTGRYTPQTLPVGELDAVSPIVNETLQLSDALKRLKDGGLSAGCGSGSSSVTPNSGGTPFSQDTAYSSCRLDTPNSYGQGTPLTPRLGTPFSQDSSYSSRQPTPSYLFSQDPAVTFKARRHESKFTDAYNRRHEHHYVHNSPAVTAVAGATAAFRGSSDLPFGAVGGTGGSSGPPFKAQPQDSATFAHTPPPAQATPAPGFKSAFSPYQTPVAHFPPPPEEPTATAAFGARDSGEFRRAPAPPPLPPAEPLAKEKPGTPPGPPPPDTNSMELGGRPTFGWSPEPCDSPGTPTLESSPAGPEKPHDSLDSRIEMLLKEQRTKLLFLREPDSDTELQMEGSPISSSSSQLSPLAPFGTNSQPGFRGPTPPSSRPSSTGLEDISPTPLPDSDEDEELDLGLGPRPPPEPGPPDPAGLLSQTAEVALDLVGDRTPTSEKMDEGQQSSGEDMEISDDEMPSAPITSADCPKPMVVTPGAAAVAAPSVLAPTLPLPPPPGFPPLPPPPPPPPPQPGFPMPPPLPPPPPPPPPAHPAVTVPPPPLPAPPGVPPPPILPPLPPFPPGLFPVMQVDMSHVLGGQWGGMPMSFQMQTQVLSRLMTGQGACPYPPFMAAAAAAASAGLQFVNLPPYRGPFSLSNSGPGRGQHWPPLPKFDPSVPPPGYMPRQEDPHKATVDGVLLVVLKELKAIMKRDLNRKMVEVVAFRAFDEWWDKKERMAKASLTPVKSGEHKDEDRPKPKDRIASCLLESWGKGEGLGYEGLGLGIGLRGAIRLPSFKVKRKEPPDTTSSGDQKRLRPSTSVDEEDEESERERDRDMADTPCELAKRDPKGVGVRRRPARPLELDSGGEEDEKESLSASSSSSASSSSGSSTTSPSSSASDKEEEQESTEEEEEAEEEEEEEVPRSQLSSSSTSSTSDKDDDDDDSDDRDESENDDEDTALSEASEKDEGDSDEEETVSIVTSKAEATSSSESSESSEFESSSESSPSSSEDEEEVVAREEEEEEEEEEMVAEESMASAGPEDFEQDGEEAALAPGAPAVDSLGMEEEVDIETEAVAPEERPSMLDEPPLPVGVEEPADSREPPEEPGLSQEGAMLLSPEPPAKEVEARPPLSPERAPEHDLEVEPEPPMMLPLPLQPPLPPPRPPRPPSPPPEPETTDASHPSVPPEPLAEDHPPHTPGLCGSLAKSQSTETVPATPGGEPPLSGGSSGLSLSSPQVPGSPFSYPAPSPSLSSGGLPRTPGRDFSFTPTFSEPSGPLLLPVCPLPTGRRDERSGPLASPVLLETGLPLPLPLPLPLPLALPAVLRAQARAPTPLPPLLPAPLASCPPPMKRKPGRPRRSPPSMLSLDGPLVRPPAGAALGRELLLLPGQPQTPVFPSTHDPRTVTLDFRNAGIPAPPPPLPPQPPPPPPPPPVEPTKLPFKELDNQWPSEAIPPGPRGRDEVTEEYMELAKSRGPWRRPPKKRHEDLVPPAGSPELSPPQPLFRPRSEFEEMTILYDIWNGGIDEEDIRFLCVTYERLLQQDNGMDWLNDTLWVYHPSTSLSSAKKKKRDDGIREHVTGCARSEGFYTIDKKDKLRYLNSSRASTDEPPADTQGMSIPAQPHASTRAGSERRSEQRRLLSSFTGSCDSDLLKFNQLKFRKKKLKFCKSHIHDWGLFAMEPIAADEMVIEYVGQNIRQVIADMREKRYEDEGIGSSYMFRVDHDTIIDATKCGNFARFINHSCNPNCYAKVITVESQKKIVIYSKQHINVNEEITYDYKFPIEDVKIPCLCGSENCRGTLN

[20] = biological target: Histone-lysine N-methyltransferase 2D (Homo sapiens) (UniProt O14686); experiment: Inhibition of MLL4 (unknown origin) H3K4 methyltransferase activity using biotinyl-H3 peptide (1 to 21 residues) and using [3H]-S adenosylmethionine as methyl donor up to 100 uM after 1 hr by scintillation counting
[21] = Selectivity ratio of IC50 for human HL60 cells lacking MLL translocation to IC50 for human MOLM13 cells harboring MLL-AF9 fusion protein

| SMILES | IC50 [1] | IC50 (MV4-11 [2]) | IC50 (HL-60) | IC50 [3] | Ki [3] | IC50 (MOLM-13 [4]) | half-life [5] | half-life [6] | half-life [11] | other results |
| --- | --- | --- | --- | --- | --- | --- | --- | --- | --- | --- |
| CC[C@@H]1NC(=O)[C@H](CCCNC(=N)N)NC(=O)[C@H](NC(=O)C(C)C)CCCCNC(=O)[C@@H](c2ccccc2)NC1=O (Isobutyryl-[dK]R[Abu][dPhg]; lactam 1-C) | > 10000 nM | > 100000 nM | > 100000 nM | 298 nM | 60.3 nM | > 100000 nM |  |  |  |  |
| CC[C@@H]1NC(=O)[C@H](CCCNC(=N)NC)NC(=O)[C@](C)(NC(=O)C(C)C)CCNC(=O)[C@@H](c2ccccc2)NC1=O.O=C(O)C(F)(F)F | 12.7 nM | 250 nM | 8560 nM | 0.9 nM | < 1 nM | 210 nM | > 1 h | > 1 h | > 1 h | IC50 (MV4-11 [7]): 290 nM; inhibition [8]: inactive; IC50 (MOLM-13 [9]): 100 nM; inhibition of growth at 0.69 µM (MV4-11 [10]): 75%; inhibition [12]: inactive; inhibition of growth at 0.1 µM (MOLM-13 [13]): > 95%; Stability [14]: Stable; inhibition [15]: inactive; Ratio IC50 [16]: >30; inhibition of growth at 0.38 µM (MOLM-13 [17]): 75%; inhibition of growth at […] (MV4-11 [18]): > 95%; inhibition [19]: inactive; inhibition [20]: inactive; Ratio IC50 [21]: >30 |
| CC[C@@H]1NC(=O)[C@H](CCCNC(=N)N)NC(=O)[C@](C)(NC(=O)C(C)C)CCCNC(=O)[C@@H](c2ccccc2)NC1=O.O=C(O)C(F)(F)F | 84.8 nM | 1290 nM | 46800 nM | 0.97 nM | < 1 nM | 1280 nM | > 1 h | > 1 h | > 1 h | Ratio IC50 [16]: >30; Ratio IC50 [21]: >30 |
| CC[C@@H]1NC(=O)[C@H](CCCNC(=N)N)NC(=O)[C@](C)(NC(=O)C(C)C)CCCCN(C)C(=O)[C@@H](c2ccc(F)cc2)NC1=O.O=C(O)C(F)(F)F | 138 nM | 5200 nM | 60000 nM | 1.6 nM | < 1 nM | 16200 nM | > 1 h | > 1 h | > 1 h |  |
| CC[C@@H]1NC(=O)[C@H](CCCNC(=N)NC)NC(=O)[C@](C)(NC(=O)C(C)C)CCNC(=O)[C@H](c2ccccc2)NC1=O | 477 nM | 35000 nM |  | 2 nM | < 1 nM | 14300 nM |  |  |  |  |
| CC[C@@H]1NC(=O)[C@H](CCCNC(=N)N)NC(=O)[C@](C)(NC(=O)C(C)C)CCCCCNC(=O)[C@@H](c2ccccc2)NC1=O | 1530 nM | 15100 nM | > 100000 nM | 2.6 nM | < 1 nM | 37600 nM |  |  |  |  |
| CC[C@@H]1NC(=O)[C@H](CCCNC(=N)N)NC(=O)[C@](C)(NC(=O)C(C)C)CCNC(=O)[C@@H](c2ccccc2)NC1=O.O=C(O)C(F)(F)F | 12.6 nM | 460 nM | 17400 nM | 1.08 nM | < 1 nM | 280 nM | > 1 h | > 1 h | > 1 h | Ratio IC50 [16]: >30; Ratio IC50 [21]: >30 |
| CC[C@@H]1NC(=O)[C@H](CCCNC(=N)N)NC(=O)[C@H](NC(=O)C(C)C)CCNC(=O)[C@@H](c2ccccc2)NC1=O (Isobutyryl-[dDab]R[Abu][dPhg]; lactam 1-C) | 1800 nM | 43400 nM | > 100000 nM | 6.2 nM | 0.8 nM | 42800 nM |  |  |  |  |
| CC[C@@H]1NC(=O)[C@H](CCCNC(=N)N)NC(=O)[C@](C)(NC(=O)C(C)C)CCCCN(C)C(=O)[C@@H](c2ccc(Cl)cc2)NC1=O.O=C(O)C(F)(F)F | 124 nM |  |  | 1.5 nM | < 1 nM |  | > 1 h | > 1 h | > 1 h |  |
| CC[C@@H]1NC(=O)[C@H](CCCN/C(=N/C)NC)NC(=O)[C@](C)(NC(=O)C(C)C)CCCCNC(=O)[C@@H](c2ccccc2)NC1=O (Isobutyryl-[d(αMeK)][Arg(Me2s)][Abu][dPhg]; lactam 1-C) | 1260 nM | 15200 nM | 84800 nM | 2.4 nM | < 1 nM | 31500 nM |  |  |  |  |
| CC[C@@H]1NC(=O)[C@H](CCCNC(=N)N)NC(=O)[C@](C)(NC(=O)C(C)C)CCCCN(C)C(=O)[C@@H](c2ccccc2)NC1=O.O=C(O)C(F)(F)F | 190 nM |  |  | 1.6 nM | < 1 nM |  | > 1 h | > 1 h | > 1 h |  |
| CC[C@H]1NC(=O)[C@@H](CCCNC(=N)N)NC(=O)[C@@](C)(NC(=O)C(C)C)CCCCNC(=O)[C@H](c2ccccc2)NC1=O |  | > 100000 nM | > 100000 nM |  |  | > 100000 nM |  |  |  |  |
| CC[C@@H]1NC(=O)[C@H](CCCNC(=N)N)NC(=O)[C@H](NC(=O)C(C)C)CNC(=O)[C@@H](c2ccccc2)NC1=O (Isobutyryl-[dDap]R[Abu][dPhg]; lactam 1-C) | > 10000 nM |  |  | 1190 nM | 242 nM |  |  |  |  |  |
| CC[C@@H]1NC(=O)[C@H](CCCNC(=N)NC)NC(=O)[C@](C)(NC(=O)C(C)C)CCCCNC(=O)[C@@H](c2ccccc2)NC1=O (Isobutyryl-[d(αMeK)][Arg(Me)][Abu][dPhg]; lactam 1-C) | 452 nM | 4300 nM | > 100000 nM | 1.1 nM | < 1 nM | 3600 nM |  |  |  |  |
| CC[C@@H]1NC(=O)[C@H](CCCNC(=N)N)NC(=O)[C@H](NC(=O)C(C)C)CCCNC(=O)[C@@H](c2ccccc2)NC1=O (Isobutyryl-[dOrn]R[Abu][dPhg]; lactam 1-C) | > 10000 nM | > 100000 nM | > 100000 nM | 164 nM | 32.9 nM | > 100000 nM |  |  |  |  |
| CCC(CC)(NC(=O)C(C)C)C(=O)N[C@@H](CCCNC(=N)N)C(=O)NC1(C(=O)NC(c2ccccc2)c2ccccc2)CCCC1 |  |  |  |  |  |  | 0.733 h | 0.0667 h | 0.567 h |  |
| CC[C@@H]1NC(=O)[C@H](CCCNC(=N)N)NC(=O)[C@](C)(NC(=O)C(C)C)CCCCNC(=O)[C@@H](c2ccccc2)NC1=O.O=C(O)C(F)(F)F |  |  | > 100000 nM |  |  |  | > 1 h | > 1 h | > 1 h |  |

From ChEMBL document CHEMBL4014355 (J Med Chem, 2017)
